One block for each compound: values may come before it.
Key:
CCKA receptor = CCKA receptor mediation of PKCθ T538 phosphorylation in pancreatic acini; format: cell-based, rat
PKCθ / RafC = experiment: Co-IP association of PKCθ with RafC; format: cell-based, rat; settings: 2.5 min, 3 independent experiments; for association of PKCθ with RafC: CCK 10 nM or TPA 1 μM
PKCθ / p85 PI3K = experiment: Co-IP association of PKCθ with p85 PI3K; format: cell-based, rat
Method in brief: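 Rat acini stimulated with CCK 10 nM or TPA 1 μM, then lysed in CelLytic buffer with vanadate, PMSF and protease inhibitors. Lysate (750 μg/ml) incubated overnight at 4 °C with 4 μg antibody and protein G-agarose. Immunoprecipitates washed with PBS, then analysed by SDS-PAGE and Western blotting.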

PKCθ / MALT-1 = experiment: Co-IP association of PKCθ with MALT-1; format: cell-based, rat; settings: CCK 10 nM or TPA 1 μM, data not shown
pT538 PKCθ = experiment: PKCθ immunofluorescence-cytochemistry; format: cell-based, rat; settings: TPA 1 μM or CCK 10 nM, 10 minutes; 4 independent experiments
Method in brief: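 Acini left untreated or given TPA 1 μM or CCK 10 nM for 10 min, then washed, fixed, permeabilized and cytocentrifuged onto poly-L-lysine slides. Labelled overnight at 4 °C with rabbit anti-pT538 PKCθ and mouse anti-E-cadherin (1:500), detected with Alexa 488/555 secondaries, nuclei stained with DAPI. Isotype-matched primary as negative control; 4 experiments.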

PKCθ / RafB = experiment: Co-IP association of PKCθ with RafB; format: cell-based, rat
Method in brief: (§1)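 Rat pancreatic acini are dispersed by collagenase and preincubated 2 hrs at 37 °C in HEPES (pH 7.45) incubation solution, then left unstimulated or given CCK (10 nM) or TPA (1 μM). Cells are lysed in CelLytic buffer with vanadate, PMSF and protease inhibitors. Lysate (750 μg/ml) is immunoprecipitated overnight at 4 °C with 4 μg anti-PKCθ plus protein G-agarose, PBS-washed, then analysed by SDS-PAGE/Western blot; ≥3 experiments.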

PKCθ / Lyn = experiment: Co-IP association of PKCθ with Lyn; format: cell-based, rat; settings: 2.5 min, 3 independent experiments; for association of PKCθ with Lyn: CCK 10 nM or TPA 1 μM
PKD (pS744/748) = experiment: PKD phosphorylation stimulated by CCK or TPA; format: cell-based, rat; settings: no inhibitor, p<0.05
Method in brief: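 Collagenase-dispersed rat acini preincubated 3 h ± 20 μM PKCθ pseudosubstrate, then CCK (10 nM, 2.5 min) or TPA (1 μM, 5 min), and lysed. Equal protein Western-blotted for pY311 PKCδ, pS744/748 PKD, pS338 RafC or pY416 Src, with total PKCθ and α/β tubulin as loading controls. Bands quantified by densitometry in the linear range. ≥3 experiments; mean±SEM; paired t-test.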

PKCθ / Cbl = experiment: Co-IP association of PKCθ with Cbl; format: cell-based, rat; settings: CCK 10 nM or TPA 1 μM, data not shown
PKCθ / RafA = experiment: Co-IP association of PKCθ with RafA; format: cell-based, rat; settings: 2.5 min, 3 independent experiments; for association of PKCθ with RafA: CCK 10 nM or TPA 1 μM
PKCθ / 14-3-3γ = experiment: Co-IP association of PKCθ with 14-3-3γ; format: cell-based, rat; settings: CCK 10 nM or TPA 1 μM, data not shown
PKCθ / tubulin = experiment: Co-IP association of PKCθ with tubulin; format: cell-based, rat
Method in brief: as §1

PKCθ / Akt = experiment: Co-IP association of PKCθ with Akt; format: cell-based, rat; settings: CCK 10 nM or TPA 1 μM, 2.5 min, 3 independent experiments
[1] = tested on: PKCθ (pT538) in pancreatic acini; experiment: PKCθ T538 phosphorylation in rat pancreatic acini; format: cell-based; settings: for tmax of pT538 PKCθ phosphorylation / pT538 PKCθ phosphorylation, maximum at about 1 min / pT538 PKCθ phosphorylation at 30 min: time course; for tmax of pT538 PKCθ phosphorylation / pT538 PKCθ phosphorylation, maximum at about 1 min / pT538 PKCθ phosphorylation at 30 min / stimulation of PKCθ phosphorylation (pT538), secretagogues: 5 independent experiments; for stimulation of PKCθ phosphorylation (pT538), secretagogues: isolated rat pancreatic acini, 5 minutes, Western blot
PKCθ [2] = experiment: PKCθ translocation to membranes; format: cell-based, rat; settings: p<0.05, mean±S.E., 5 independent experiments
Method in brief: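 Acini stimulated with CCK for 1 min or TPA for 5 min, then homogenized in Tris pH 7.5 buffer with EGTA/EDTA, vanadate, PMSF and protease inhibitors. The cleared supernatant was spun at 60,000×g for 30 min at 4 °C. The membrane pellet was washed, solubilized in Triton/deoxycholate buffer, sonicated and spun at 10,000×g. Western blot used anti-PKCθ; calpain and E-cadherin served as fraction markers. Results given as % control; 5 experiments.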

[3] = tested on: pancreatic acini (amylase secretion); experiment: Amylase release from pancreatic acini; format: cell-based, rat; settings: 15 minutes, basal 1.7±0.2, mean±S.E., 6 experiments
Method in brief: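 Rat pancreatic acini from collagenase digestion; 2 h preincubation ± 20 μM PKCθ pseudosubstrate in HEPES-buffered (pH 7.45) standard incubation solution, then 15 min with secretagogue. Medium amylase measured with Phadebas reagent and expressed as % of total cellular amylase released during incubation. Means±S.E.; paired Student's t-test.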

CrKII = settings: pancreatic acinar cells; ref [66]; cited from earlier work
PI-3 kinase = settings: pancreatic acinar cells; ref [67]; cited from earlier work
PKCδ [4] = settings: pancreatic acinar cells, cited from earlier work
phospholipase D = settings: pancreatic acinar cells; ref [67]; cited from earlier work
PYK2/CAKβ = settings: pancreatic acinar cells; ref [17]; cited from earlier work
PKCmu (PKD1) = settings: pancreatic acinar cells; no reference printed at this sentence; cited from earlier work
Lyn = settings: pancreatic acinar cells; ref [64]; cited from earlier work
PKCθ (T538) = settings: ref [61]; cited from earlier work
PKCθ [5] = settings: ref [62]; cited from earlier work
CCKB receptors = experiment: CCKB receptor mediation of PKCθ T538 phosphorylation in pancreatic acini; format: cell-based, rat; settings: 1 min, isolated acini, Western blot
PKCθ [6] = settings: ref [56]; cited from earlier work
PKCδ [7] = settings: ref [60]; cited from earlier work

- inhibition of CCK-stimulated PKCθ phosphorylation, CCKA receptor antagonists (CCKA receptor; preincubated 5 min, then CCK 10 nM for 1 min): completely inhibited
Compound: O=C(O)Cn1c(C(=O)Nc2nc(-c3ccccc3Cl)cs2)cc2ccccc21 [SR27897, 1-[[2-(4-(2-chlorophenyl)-thiazol-2-yl)aminocarbonyl]indolyl]acetic acid]

Compound: CCCCCCCCCCCCCC(=O)O[C@@H]1[C@@H](C)[C@@]2(O)[C@@H](C=C(CO)C[C@]3(O)C(=O)C(C)=C[C@@H]23)[C@H]2C(C)(C)[C@]12OC(C)=O [TPA, 12-O-tetradecanoylphobol-13-acetate]
- association of PKCθ with RafC (PKCθ / RafC): increase in the association
- association of PKCθ with p85 PI3K (PKCθ / p85 PI3K): but not an association with p85 PI3K
- association of PKCθ with MALT-1 (PKCθ / MALT-1): but not with MALT-1, Bcl-10, 14-3-3γ or Cbl
- phosphoT538 PKCθ in the membrane (immunofluorescence) (pT538 PKCθ): increased in the membrane in both cases (Panel B and C, Fig. 6, respectively), with the increase caused by TPA more prominent
- association of PKCθ with RafB (PKCθ / RafB): but not an association with p85 PI3K, PKD1, RafB
- association of PKCθ with Lyn (PKCθ / Lyn): increase in the association
- phosphorylation of PKD stimulated by TPA (PKD (pS744/748); TPA 1 μM, 5 min): 19.1±3.0 folds over control
- association of PKCθ with Cbl (PKCθ / Cbl): but not with MALT-1, Bcl-10, 14-3-3γ or Cbl
- association of PKCθ with RafA (PKCθ / RafA): increase in the association
- association of PKCθ with 14-3-3γ (PKCθ / 14-3-3γ): but not with MALT-1, Bcl-10, 14-3-3γ or Cbl
- association of PKCθ with tubulin (PKCθ / tubulin): but not an association with p85 PI3K, PKD1, RafB, Bcl-10, Cbl, MALT-1, tubulin
- association of PKCθ with Akt (PKCθ / Akt): increase in the association
- tmax of pT538 PKCθ phosphorylation [1]: 1.60±0.06 min
- pT538 PKCθ phosphorylation, maximum at about 1 min ([1]; mean±S.E.): 188±13 % of control
- pT538 PKCθ phosphorylation at 30 min ([1]; mean±S.E.): 171±23 % of control
- membrane associated PKCθ (PKCθ [2]; TPA, 5 min incubation): 189±59 % of control

Compound: C[N+](C)(C)CCOC(N)=O [carbachol]
- Amylase secretion (% total), −PKCθ inhibitor ([3]; Carbachol 1 μM): 6.8±0.7 % total
- Amylase secretion (% total), −PKCθ inhibitor ([3]; Carbachol 1 mM): 6.2±0.7 % total
- stimulation of PKCθ phosphorylation (pT538), secretagogues [1]: stimulated a significant increase

- CCK stimulation of PKCθ activation mediated by the high affinity state CCKA receptor (CCKA receptor; from CCK-JMV versus CCK maximal effect): 30%
- Amylase secretion (% total), −PKCθ inhibitor ([3]; CCK 0.03 nM): 5.1±0.8 % total
- Amylase secretion (% total), −PKCθ inhibitor ([3]; CCK 0.1 nM): 7.1±0.6 % total
- Amylase secretion (% total), −PKCθ inhibitor ([3]; CCK 100 nM): 4.5±0.4 % total
- EC50 ([1]; read-out: half-maximal effect (EC50), T538 PKCθ phosphorylation, dose-response, 1 minute, 4–5 independent experiments, GraphPad 5.0): 0.174 ± 0.008 nM
Compound: COOH-terminal octapeptide of cholecystokinin [CCK]
- CCKA receptor state mediating CrKII phosphorylation (CrKII): mediated only through activation of the low affinity CCKA receptor state
- association of PKCθ with RafC (PKCθ / RafC): increase in the association
- direct association of PKCθ with RafC at low CCK concentration or with CCK-JMV (PKCθ / RafC; CCK 0.1–1–10 nM or CCK-JMV): observed also at low CCK concentration
- association of PKCθ with p85 PI3K (PKCθ / p85 PI3K): but not an association with p85 PI3K
- CCKA receptor state mediating PI-3 kinase activation (PI-3 kinase): mediated entirely by the activation of the high affinity receptor state
- association of PKCθ with MALT-1 (PKCθ / MALT-1): but not with MALT-1, Bcl-10, 14-3-3γ or Cbl
- phosphoT538 PKCθ in the membrane (immunofluorescence) (pT538 PKCθ): increased in the membrane
- association of PKCθ with RafB (PKCθ / RafB): but not an association with p85 PI3K, PKD1, RafB
- CCK concentration required to fully activate PKCδ (PKCδ [4]; no reference printed at this sentence): 100 nM
- CCKA receptor state mediating PKCδ activation (PKCδ [4]; ref [14]): mediated only through activation of the low affinity CCKA receptor state
- association of PKCθ with Lyn (PKCθ / Lyn): increase in the association
- direct association of PKCθ with Lyn at low CCK concentration or with CCK-JMV (PKCθ / Lyn; CCK 0.1–1–10 nM or CCK-JMV): observed also at low CCK concentration
- phosphorylation of PKD stimulated by CCK (PKD (pS744/748); CCK 10 nM, 2.5 min): 19.4±3.69 folds over control
- association of PKCθ with Cbl (PKCθ / Cbl): but not with MALT-1, Bcl-10, 14-3-3γ or Cbl
- CCKA receptor state mediating phospholipase D activation (phospholipase D): mediated entirely by the activation of the high affinity receptor state
- association of PKCθ with RafA (PKCθ / RafA): increase in the association
- direct association of PKCθ with RafA at low CCK concentration or with CCK-JMV (PKCθ / RafA; CCK 0.1–1–10 nM or CCK-JMV): observed also at low CCK concentration
- share of maximal PYK2/CAKβ activation due to high affinity CCKA receptor state (PYK2/CAKβ): 20%
- CCK concentration for maximal PKCmu (PKD1) activation (PKCmu (PKD1)): 10 nM
- association of PKCθ with 14-3-3γ (PKCθ / 14-3-3γ): but not with MALT-1, Bcl-10, 14-3-3γ or Cbl
- association of PKCθ with tubulin (PKCθ / tubulin): but not an association with p85 PI3K, PKD1, RafB, Bcl-10, Cbl, MALT-1, tubulin
- association of PKCθ with Akt (PKCθ / Akt): increase in the association
- share of Lyn activation due to high affinity CCKA receptor state (Lyn): 60%
- maximal stimulation of T538 phosphorylation of PKCθ ([1]; 10 nM, 1 minute, 4–5 independent experiments, mean±S.E.): 239±25 % of control
- concentration of maximal effect, T538 PKCθ phosphorylation ([1]; dose-response, 1 minute): 10 nM
- stimulation of PKCθ phosphorylation (pT538), secretagogues [1]: stimulated a significant increase
- lowest concentration with detectable T538 PKCθ phosphorylation ([1]; pancreatic acinar cells): 0.1 nM
- tmax of pT538 PKCθ phosphorylation [1]: 0.78±0.08 min
- pT538 PKCθ phosphorylation, maximum at about 1 min ([1]; mean±S.E.): 197±19 % of control
- pT538 PKCθ phosphorylation at 30 min ([1]; mean±S.E.): 145±11 % of control
- membrane associated PKCθ (PKCθ [2]; CCK, 1 min incubation): 216±34 % of control

Compound: EGF: Epidermal growth factor
- T538 PKCθ phosphorylation in A431 cells (PKCθ (T538)): increases T538 PKCθ phosphorylation

Compound: IGF: insulin-like growth factor 1
- PKCθ catalytic activity in rhabdomyosarcoma cell line (PKCθ [5]): increases PKCθ catalytic activity

Compound: bombesin
- stimulation of PKCθ phosphorylation (pT538), secretagogues [1]: stimulated a significant increase

Compound: gastrin
- pT538 PKCθ phosphorylation by gastrin (CCKB receptors): did not produce any increase

Compound: insulin: known pancreatic growth factor
- PKCθ activation in myocytes (PKCθ [6]): able to increase PKCθ activation

Compound: secretin: gastrointestinal hormone that causes an increase in the cAMP
- stimulation of PKCθ phosphorylation (pT538), secretagogues [1]: Neither

- Amylase secretion (% total), −PKCθ inhibitor ([3]; VIP 10 nM): 3.4±0.6 % total
Compound: vasoactive intestinal peptide [VIP]
- stimulation of PKCθ phosphorylation (pT538), secretagogues [1]: Neither
- PKCδ activation in cortical astrocytes (PKCδ [7]): activates PKCδ

Source: publication PMC3217170 (Biochimica et biophysica acta, 2011)
